Results from ChEMBL document CHEMBL1148947, “Prenylated benzophenones and xanthones from Hypericum scabrum” (J Nat Prod, 2004).
Values after ≈ are worked out from the molar mass of the structure shown. Active and inactive are the calls of the source. The calls are words filed in the database; no cut-off is given here.

Tests used:
A549 [1] = experiment: Cytotoxicity against human A549 cells after 3 days by SRB assay; format: functional, cell-based; settings: A549, 72 h
Method in brief: (§1)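 Cells kept in RPMI-1640 with 25 mM HEPES, 0.25% sodium bicarbonate, 10% FBS and 100 µg/mL kanamycin. Freshly trypsinized cells seeded at 1500-7500 per well with compound diluted from DMSO stock. After 3 days, attached cells fixed with cold 50% TCA, stained with 0.4% SRB, and bound dye solubilized. Absorbance read at 562 nm. IC50 = 50% reduction relative to untreated cells. Below 50% inhibition at 20 mcg/mL, percent inhibition reported.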

MCF7 [2] = experiment: Cytotoxicity against human MCF7 cells after 3 days by SRB assay; format: functional, cell-based; settings: MCF7, 72 h; method in brief: as §1
MCF7 [3] = experiment: Cytotoxicity against human MCF7 cells at 20 mcg/mL after 3 days by SRB assay; format: functional; settings: for inhibition at 20 µg/mL: MCF7, 72 h; method in brief: as §1
A549 [4] = experiment: Cytotoxicity against human A549 cells at 20 mcg/mL after 3 days by SRB assay; format: functional; settings: for inhibition at 20 µg/mL: A549, 72 h; method in brief: as §1

Compound | IC50 (A549 [1]) [µg/mL] | IC50 (MCF7 [2]) [µg/mL] | inhibition at 20 µg/mL (MCF7 [3]) [%] | inhibition at 20 µg/mL (A549 [4]) [%] | Activity (MCF7 [3]) | Activity (A549 [4])
CC(C)=CC[C@H]1C[C@]2(CC=C(C)C)C(=O)C(C(=O)c3ccccc3)=C(O)[C@](CC=C(C)C)(C2=O)C1(C)C | 13.7 (≈ 27.3 µM) | 10 (≈ 19.9 µM) | – | – | – | –
O=c1c2cc(O)ccc2oc2cccc(O)c12 | 14.5 (≈ 63.5 µM) | 19.5 (≈ 85.5 µM) | – | – | – | –
O=c1c2ccc(O)c(O)c2oc2cc(O)cc(O)c12 | 10 (≈ 38.4 µM) | 9.3 (≈ 35.7 µM) | – | – | – | –
COc1ccc(O)c2c(=O)c3cc(O)ccc3oc12 | 8.5 (≈ 32.9 µM) | 15.2 (≈ 58.9 µM) | – | – | – | –
O=c1c(-c2c(O)cc(O)c3c(=O)cc(-c4ccc(O)cc4)oc23)c(-c2ccc(O)cc2)oc2cc(O)cc(O)c12 | > 20 | > 20 | 26 | 27 | – | –
CC(C)=CCc1c(O)c(O)cc2oc3cc(O)cc(O)c3c(=O)c12 | 18.5 (≈ 56.3 µM) | 18.4 (≈ 56 µM) | – | – | – | –
O=c1c(O[C@@H]2OC[C@@H](O)[C@@H](O)[C@@H]2O)c(-c2ccc(O)c(O)c2)oc2cc(O)cc(O)c12 | > 20 | > 20 | 17 | 11 | – | –
O=c1c(O[C@@H]2O[C@@H](CO)[C@H](O)[C@H]2O)c(-c2ccc(O)c(O)c2)oc2cc(O)cc(O)c12 | – | – | – | – | inactive | inactive
O=c1c(O[C@@H]2O[C@H](CO)[C@H](O)[C@H](O)[C@H]2O)c(-c2ccc(O)c(O)c2)oc2cc(O)cc(O)c12 | – | – | – | – | inactive | inactive
CC(C)=CCC[C@]1(C)[C@@H](CC=C(C)C)C[C@]2(C)C(=O)[C@@]3(CC=C(C)C)O[C@]2(O)[C@]1(C(=O)C(C)C)C3=O [HYPERIBONE J] | > 20 | 17.8 (≈ 35.7 µM) | – | 49 | – | –
CC(C)=CC[C@@]12C[C@H]3[C@@H](C=C(C)C)[C@@](C(=O)c4ccccc4)(C1=O)C(=O)[C@@](CC=C(C)C)(C2=O)C3(C)C [HYPERIBONE K] | 13.7 (≈ 27.4 µM) | 10 (≈ 20 µM) | – | – | – | –
CC(C)=CC[C@H]1C[C@@]2(CC=C(C)C)C(=O)C(C(=O)c3ccccc3)=C(O)[C@](C)(C2=O)C1(C)C [HYPERIBONE L] | 9.2 (≈ 20.5 µM) | 15 (≈ 33.4 µM) | – | – | – | –
CC(C)(O)C1Cc2c(c(O)cc3oc4cc(O)cc(O)c4c(=O)c23)O1 (centres undefined) [HYPERXANTHONE A] | > 20 | > 20 | 27 | 26 | – | –
C=C(C)C(O)Cc1c(O)c(O)cc2oc3cc(O)cc(O)c3c(=O)c12 (centres undefined) [HYPERXANTHONE C] | 9.3 (≈ 27 µM) | 11.2 (≈ 32.5 µM) | – | – | – | –
C=C(C)C(O)Cc1c(O)ccc2oc3cc(O)cc(O)c3c(=O)c12 (centres undefined) [HYPERXANTHONE D] | > 20 | > 20 | 34 | 43 | – | –
CC1(C)CCc2c(c(O)cc3oc4cc(O)cc(O)c4c(=O)c23)O1 [HYPERXANTHONE E] | 18.5 (≈ 56.3 µM) | 19.3 (≈ 58.8 µM) | – | – | – | –
O=c1cc(-c2ccc(O)c(O)c2)oc2cc(O)cc(O)c12 [LUTEOLIN] | 12.9 (≈ 45.1 µM) | 14.3 (≈ 50 µM) | – | – | – | –
O=c1c(O)c(-c2cc(O)c(O)c(O)c2)oc2cc(O)cc(O)c12 [MYRICETIN] | 14.8 (≈ 46.5 µM) | 4.7 (≈ 14.8 µM) | – | – | – | –
C[C@H]1O[C@@H](Oc2c(-c3cc(O)c(O)c(O)c3)oc3cc(O)cc(O)c3c2=O)[C@@H](O)[C@@H](O)[C@@H]1O [MYRICITRIN] | > 20 | 11.2 (≈ 24.1 µM) | – | 13 | – | –
O=c1c(O)c(-c2ccc(O)c(O)c2)oc2cc(O)cc(O)c12 [QUERCETIN] | > 20 | 19.5 (≈ 64.5 µM) | – | 21 | – | –
C[C@@H]1O[C@@H](Oc2c(-c3ccc(O)c(O)c3)oc3cc(O)cc(O)c3c2=O)[C@H](O)[C@H](O)[C@H]1O [QUERCITRIN] | > 20 | > 20 | 18 | 12 | – | –
CC1(C)C=Cc2c(c(O)cc3oc4cc(O)cc(O)c4c(=O)c23)O1 [TOXYLOXANTHONE B] | > 20 | > 20 | 17 | 28 | – | –
